In assay [1] the test system is Enterococcus faecalis. As to the kind of experiment: Minimum inhibitory activity against Enterococcus faecalis OC3041. The class given is functional. The essentials: (§1)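 MIC by NCCLS broth microdilution. Strains are ATCC and clinical isolates, including methicillin-resistant S. aureus.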
Assay [2] concerns Staphylococcus aureus. As to the kind of experiment: Minimum inhibitory activity against Staphylococcus aureus ATCC 29213. It counts as functional. The essentials:
as §1

In assay [3] the test system is Staphylococcus aureus. As to the kind of experiment: Minimum inhibitory activity against methicillin resistant Staphylococcus aureus (MRSA) OC2089. The class given is functional. In short, it runs like this:
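Broth microdilution MIC following NCCLS methods for aerobically growing bacteria.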

Assay [4] deals with T1, KinA/Spo0F (sporulation kinase A/sporulation initiation phosphotransferase F) (Bacillus subtilis (strain 168), UniProt P06628+P16497).
T1 sequence (P06628 whole entry): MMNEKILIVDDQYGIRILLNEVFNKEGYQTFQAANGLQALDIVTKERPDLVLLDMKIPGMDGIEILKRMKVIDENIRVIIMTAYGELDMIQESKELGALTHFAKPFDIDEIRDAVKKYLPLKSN
T1 sequence (P16497 whole entry): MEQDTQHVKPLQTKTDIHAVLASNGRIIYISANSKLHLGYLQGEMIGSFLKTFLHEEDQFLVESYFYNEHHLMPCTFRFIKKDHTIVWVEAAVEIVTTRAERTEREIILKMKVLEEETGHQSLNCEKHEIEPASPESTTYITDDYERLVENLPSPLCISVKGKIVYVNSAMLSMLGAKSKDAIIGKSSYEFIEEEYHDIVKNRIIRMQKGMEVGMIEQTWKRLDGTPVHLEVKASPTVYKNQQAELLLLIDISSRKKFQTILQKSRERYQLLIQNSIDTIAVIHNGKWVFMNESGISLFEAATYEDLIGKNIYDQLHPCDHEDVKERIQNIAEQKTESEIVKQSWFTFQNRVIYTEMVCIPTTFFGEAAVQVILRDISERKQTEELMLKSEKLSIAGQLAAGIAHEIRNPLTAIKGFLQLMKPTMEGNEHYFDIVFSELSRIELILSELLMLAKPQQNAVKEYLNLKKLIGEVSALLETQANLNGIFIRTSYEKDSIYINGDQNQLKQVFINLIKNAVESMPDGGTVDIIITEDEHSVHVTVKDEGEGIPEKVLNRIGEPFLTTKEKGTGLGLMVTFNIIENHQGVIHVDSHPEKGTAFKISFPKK
As to the kind of experiment: Inhibition of autophosphorylation of the two-component signal transduction system kinase was measured using the KinA/Spo0F regulatory system of Bacillus subtilis. The class given is functional.

Assay [5] concerns Enterococcus faecium. Kind of assay: Minimum inhibitory activity against Enterococcus faecium OC3312. It counts as functional. In short, it runs like this:
as §1

Assay [6] deals with Staphylococcus aureus. As to the kind of experiment: Minimum inhibitory activity against Staphylococcus aureus MRSA OC2089. The class given is functional. The essentials:
as §1

The test system of assay [7] is Enterococcus faecalis. Kind of assay: Activity of the VanS/VanR TCS in Enterococcus faecalis OC3364; +{i} indicate induced overexpression of luciferase specific activity. It counts as functional, organism-based. In short, it runs like this: (§2)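 E. faecalis OC3364 (JH2-derived) carries vanR vanS and a vanH-luc fusion on separate plasmids. […] OD600 was read every 30 min. At 2 h, cells were lysed by 10 min shaking in an equal volume of Genepol X-80 mix. Luciferase RLU was read with ATP, coenzyme A and luciferin. Specific activity (RLU/OD600) was compared with an untreated control.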

Assay [8] has as its system Enterococcus faecalis. As to the kind of experiment: Percentage of specific activity relative to untreated control at a concentration allowing 80% growth. It counts as functional. The essentials:
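OD600 is followed every 30 min. Luciferase RLU/OD600 is measured 2 h after induction. The value is specific activity as a percentage of untreated control, taken at the compound concentration allowing 80% growth.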

In assay [9] the test system is Enterococcus faecalis. Kind of assay: Activity of the VanS/VanR TCS in Enterococcus faecalis OC3364; + indicate decrease of the luciferase specific activity relative to an untreated control. The class given is functional, organism-based. In short, it runs like this: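 Reporter assay in Enterococcus faecalis OC3364 (from JH2) carrying vanR vanS and a Φ(vanH-luc) fusion on separate plasmids. […] OD600 is read every 30 min. At 2 h cells are lysed and luciferase RLU is read with ATP, coenzyme A and luciferin. Specific activity = RLU/OD600, compared with an untreated control.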

For assay [10], the system named is Enterococcus faecalis. Kind of assay: Activity of the VanS/VanR TCS in Enterococcus faecalis OC3364; +{i} indicate induced over-expression of luciferase specific activity. It counts as functional, organism-based. The essentials: as §2
The subject of assay [11] is Enterococcus faecalis. Kind of assay: Activity of the VanS/VanR TCS in Enterococcus faecalis OC3364; -{i} indicate over-expression of luciferase in both strains. The class given is functional, organism-based. In short, it runs like this:
as §2

Converted amounts (≈) assume the structure as drawn. The source made the active and inactive calls. No cut-off for these calls is given here.

As a reminder, the MIC is the least concentration at which growth counts as inhibited. A word on the IC50: it is the concentration that inhibits the measured activity by half. Regarding `O=C(Nc1ccccc1)c1cc(Cl)cc(Cl)c1O`, the MIC was 64 µg/mL (≈ 227 µM) in assay [1], 1 µg/mL (≈ 3.54 µM) in [2], 4 µg/mL (≈ 14.2 µM) in [3] and 32 µg/mL (≈ 113 µM) in assay [5]. In assay [4], this molecule had an IC50 of over 500 µM.

Turning to `Cc1cc(C(C#N)c2ccc(Cl)cc2)c(Cl)cc1NC(=O)c1cc(Cl)ccc1O` (stereo not drawn), the IC50 in [4] was over 500 µM.

In assay [4], `Cc1cc(C(=O)c2ccc(Cl)cc2)c(Cl)cc1NC(=O)c1cc(I)cc(I)c1O` yielded an IC50 of over 500 µM.

The molecule `CC(C)(C)c1cc(C(=O)Nc2ccc(Cl)c(Cl)c2)c(O)c(C(C)(C)C)c1` gave an IC50 in assay [4] of over 500 µM.

`COc1cc(OC)c(O)c(C(=O)Nc2cc(Cl)c(C(C#N)c3ccc(Cl)cc3)cc2C)c1` (stereo not drawn) yielded an IC50 in assay [4] of 250 µM.

With `Cc1onc(-c2ccccc2)c1C(=O)N[C@@H]1C(=O)N2[C@@H]1SC(C)(C)[C@@H]2C(=O)O` [OXACILLIN], the MIC in [1] is 16 µg/mL (≈ 39.9 µM); in [2], 0.25 µg/mL (≈ 0.623 µM); in assay [6] it was over 64 µg/mL; in assay [5], over 64 µg/mL.

As for `O=C(Nc1ccc(Cl)cc1)c1cc(Cl)cc(Cl)c1O`, the IC50 in assay [4] is 185 µM.

Consider `O=C(Nc1ccc(Cl)c(Cl)c1)c1cc(Cl)cc(Cl)c1O` [3,3',4',5-TETRACHLOROSALICYLANILIDE], for which the MIC turned out to be 0.5 µg/mL (≈ 1.42 µM) in [1], 0.5 µg/mL (≈ 1.42 µM) in assay [2], 0.25 µg/mL (≈ 0.712 µM) in assay [3] and 1 µg/mL (≈ 2.85 µM) in assay [5]. Further, the outcome in [7] was Active.

`Cc1cc(C(C#N)c2ccc(Cl)cc2)c(Cl)cc1NC(=O)c1cc(C(C)(C)C)cc(C(C)(C)C)c1O` (stereo not drawn) displayed an IC50 in assay [4] of over 500 µM.

Take `O=C(Nc1ccc(Cl)c(Cl)c1)c1cc(C(F)(F)F)cc(C(F)(F)F)c1O`: the MIC amounted to 2 µg/mL (≈ 4.78 µM) in [1], 1 µg/mL (≈ 2.39 µM) in [2], 1 µg/mL (≈ 2.39 µM) in assay [3] and 2 µg/mL (≈ 4.78 µM) in assay [5]. Further, the IC50 in assay [4] came to 27 µM. Besides, the outcome in [7] was Active.

`CN[C@H](CC(C)C)C(=O)N[C@H]1C(=O)N[C@@H](CC(N)=O)C(=O)N[C@H]2C(=O)N[C@H]3C(=O)N[C@H](C(=O)N[C@H](C(=O)O)c4cc(O)cc(O)c4-c4cc3ccc4O)[C@H](O)c3ccc(c(Cl)c3)Oc3cc2cc(c3O[C@@H]2O[C@H](CO)[C@@H](O)[C@H](O)[C@H]2O[C@H]2C[C@](C)(N)[C@H](O)[C@H](C)O2)Oc2ccc(cc2Cl)[C@H]1O` [VANCOMYCIN] gave an MIC in assay [5] of over 128 µg/mL.

Take `Cc1cc(C(C#N)c2ccc(Cl)cc2)c(Cl)cc1NC(=O)c1cc(I)cc(I)c1O` (stereo not drawn) [CLOSANTEL]: the minimal inhibitory concentration (MIC) in assay [1] is 0.12 µg/mL (≈ 0.181 µM); in assay [2], 2 µg/mL (≈ 3.02 µM); in assay [3] it was 1 µg/mL (≈ 1.51 µM); in assay [5], 1 µg/mL (≈ 1.51 µM). For the same molecule, in [8], the AG80 came to 100%. The same molecule displayed an IC50 in assay [4] of 3.8 µM.

With `O=C(Nc1ccc([N+](=O)[O-])cc1)c1cc(Cl)cc(Cl)c1O`, the MIC was over 32 µg/mL in [1], 4 µg/mL (≈ 12.2 µM) in [2], 4 µg/mL (≈ 12.2 µM) in [6] and over 64 µg/mL in assay [5]. The IC50 in assay [4] is over 500 µM.

In the case of `Cc1cc(C(C#N)c2ccc(Cl)cc2)c(Cl)cc1NC(=O)c1cccc(O)c1O` (stereo not drawn), the minimal inhibitory concentration (MIC) in assay [1], in assay [2], in [6] and in [5] was 16 µg/mL (≈ 37.4 µM) each time. The same molecule returned an AG80 in assay [8] of 66%. This molecule yielded an IC50 in [4] of 2.8 µM. Moreover, in [9], the outcome was Active.

`Cc1cc(C(CN)c2ccc(Cl)cc2)c(Cl)cc1NC(=O)c1cc(I)cc(I)c1O` (stereo not drawn) gave an IC50 in assay [4] of 86 µM.

In the case of `Cc1cc(C(C#N)c2ccc(Cl)cc2)c(Cl)cc1NC(=O)c1cc(Cl)cc(Cl)c1O` (stereo not drawn), the MIC turned out to be 2 µg/mL (≈ 4.17 µM) in assay [1], 1 µg/mL (≈ 2.08 µM) in [2], 1 µg/mL (≈ 2.08 µM) in [6] and 2 µg/mL (≈ 4.17 µM) in [5]. In addition, the outcome in assay [10] was Active. This molecule registered an IC50 in [4] of 4.8 µM.

Regarding `Cc1cc(C(C#N)c2ccc(Cl)cc2)c(Cl)cc1NC(=O)c1cc(C(F)(F)F)ccc1O` (stereo not drawn), the MIC in assay [1], in [2], in assay [3] and in assay [5] was 1 µg/mL (≈ 2.09 µM) each time. This molecule also gave an AG80 in assay [8] of 95%. This molecule came in with an IC50 in [4] of 19 µM.

`COc1cc(OC)c(O)c(C(=O)Nc2ccc(Cl)c(Cl)c2)c1` returned an IC50 in [4] of over 500 µM.

Turning to `O=C(Nc1ccc(Cl)c(Cl)c1)c1cc(I)cc(I)c1O`, the MIC came out at 0.5 µg/mL (≈ 0.936 µM) in assay [1], 1 µg/mL (≈ 1.87 µM) in [2], 0.25 µg/mL (≈ 0.468 µM) in assay [3] and 0.5 µg/mL (≈ 0.936 µM) in assay [5]. Besides, the half-inhibitory concentration (IC50) in assay [4] is 21 µM. The result in assay [7] was Active.

In assay [4], `O=C(Nc1ccc(Cl)c(Cl)c1)c1cc(Cl)ccc1O` came in with an IC50 of over 500 µM.

In assay [4], `Cc1cc(C(C#N)c2ccc(Cl)cc2)c(Cl)cc1NC(=O)c1cc(C(F)(F)F)cc(C(F)(F)F)c1O` (stereo not drawn) came in with an IC50 of 9 µM.

On to `CC(C)(C)c1ccc(NC(=O)c2cc(Cl)cc(Cl)c2O)cc1`, for which the MIC in [1] came to 8 µg/mL (≈ 23.7 µM); in assay [2], 2 µg/mL (≈ 5.91 µM); in assay [3], 2 µg/mL (≈ 5.91 µM); in assay [5] it was 4 µg/mL (≈ 11.8 µM). For the same molecule, the outcome in assay [11] was inactive. In assay [4], this molecule gave an IC50 of 67 µM.

On to `O=C(Nc1ccc(Cl)c(Cl)c1)c1cccc(O)c1O`, for which the MIC was 8 µg/mL (≈ 26.8 µM) in assay [1], 8 µg/mL (≈ 26.8 µM) in assay [2], 8 µg/mL (≈ 26.8 µM) in [6] and 32 µg/mL (≈ 107 µM) in [5]. This molecule came in with an AG80 in assay [8] of 48%. In assay [4], the IC50 was 9.5 µM. Besides, in assay [9], the outcome was Active.

In the case of `COc1ccc(NC(=O)c2cc(Cl)cc(Cl)c2O)cc1`, the IC50 in assay [4] is over 500 µM.

`O=C(Nc1ccc(Cl)c(Cl)c1)c1cc(C(F)(F)F)ccc1O` yielded an IC50 in assay [4] of over 500 µM.

For `O=C(Nc1ccc(Cl)c(C(F)(F)F)c1)c1cc(Cl)cc(Cl)c1O`, the MIC was 0.5 µg/mL (≈ 1.3 µM) in assay [1], 0.5 µg/mL (≈ 1.3 µM) in assay [2], 0.25 µg/mL (≈ 0.65 µM) in [3] and 1 µg/mL (≈ 2.6 µM) in assay [5]. Further, the outcome in assay [11] was inactive. Also, the IC50 in assay [4] turned out to be 50 µM.

The values above are taken from ChEMBL document CHEMBL1131046, “Substituted salicylanilides as inhibitors of two-component regulatory systems in bacteria” (J Med Chem, 1998).
